From ChEMBL document CHEMBL4765252, “Design, synthesis, and biological evaluation of novel 4H-chromen-4-one derivatives as antituberculosis agents against multidrug-resistant tuberculosis” (Eur J Med Chem, 2020)
Values after ≈ are worked out from the molar mass of the structure shown.

Key:
[1] = system: Mycobacterium tuberculosis; assay: Antitubercular activity against Mycobacterium tuberculosis H37Rv assessed as inhibition of bacterial growth; assay type: functional
[2] = system: Mycobacterium tuberculosis; assay: Antitubercular activity against Mycobacterium tuberculosis H37Rv assessed as inhibition of bacterial growth measured after 7 days by resazurin assay; assay type: functional; details: 168 h, time 7 day
[3] = system: Mycobacterium tuberculosis; assay: Antitubercular activity against Mycobacterium tuberculosis H37Rv assessed as inhibition of bacterial growth incubated for 6 days by MABA assay; assay type: functional; details: 144 h, time 6 day
[4] = system: Mycobacterium tuberculosis; assay: microbe, parasite or virus in culture; details: mc2-7000, 144 h
[5] = Metabolic stability of the compound in mouse liver microsomes; assay type: ADME, Microsome
Summary of the method: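 Compound was incubated with mouse liver microsomes plus NADPH for 30 min. Remaining substrate concentration was normalized to the time-zero concentration and given as % remaining. The stability call was made from incubations run without the NADPH cofactor.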

[6] = Selectivity index, ratio of IC50 for African green monkey Vero cells to MIC for Mycobacterium tuberculosis H37Rv; assay type: toxicity; details: read-out: Selectivity Index
Summary of the method: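 SI was calculated as Vero cell cytotoxicity IC50 divided by H37Rv MIC, both in μg/mL.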

[7] = Metabolic stability of the compound in mouse liver microsomes assessed as parent compound remaining […]; assay type: ADME, Microsome; details: read-out: Stabilty
[8] = Metabolic stability of the compound in human liver microsomes; assay type: ADME, Microsome
Vero = assay: Cytotoxicity against African green monkey Vero cells assessed as reduction in cell viability; assay type: cell-based; details: Chlorocebus sabaeus
[9] = Clearance in BALB/c mouse at 5 mg/kg, iv administered as single dose; assay type: ADME, organism-based; details: in vivo
[10] = Volume of distribution in BALB/c mouse at 5 mg/kg, iv administered as single dose; assay type: ADME, organism-based; details: in vivo
[11] = system: Mycobacterium tuberculosis; assay: In vivo antitubercular activity against Mycobacterium tuberculosis H37Rv infected in BALB/c mouse assessed as reduction in bacterial burden in lungs at 100 mg/kg, po administered for 21 days (reference value: 5.35 +/-0.17 log10CFU); assay type: functional; details: time 21 day
[12] = AUC (0 to infinity) in BALB/c mouse at 100 mg/kg, po administered as single dose; assay type: ADME, organism-based; set-up: time infinity, route oral, dose 100 mg/kg; details: in vivo
[13] = AUC (0 to t) in BALB/c mouse at 100 mg/kg, po administered as single dose; assay type: ADME, organism-based; set-up: dose 100 mg/kg; details: in vivo
[14] = Elimination half life in BALB/c mouse at 5 mg/kg, iv administered as single dose; assay type: ADME, organism-based; details: in vivo, read-out: beta t1/2 (converted)
[15] = AUC (0 to t) in BALB/c mouse at 5 mg/kg, iv administered as single dose; assay type: ADME, organism-based; set-up: dose 5 mg/kg; details: in vivo
[16] = MRT (0 to t) in BALB/c mouse at 5 mg/kg, iv administered as single dose; assay type: ADME, organism-based; details: in vivo
[17] = Oral bioavailability in BALB/c mouse at 100 mg/kg; assay type: ADME, organism-based; details: in vivo
[18] = Cmax in BALB/c mouse at 5 mg/kg, iv administered as single dose; assay type: ADME, organism-based; set-up: route intravenous, dose 5 mg/kg; details: in vivo
[19] = Cmax in BALB/c mouse at 100 mg/kg, po administered as single dose; assay type: ADME, organism-based; set-up: route oral, dose 100 mg/kg; details: in vivo
[20] = MRT (0 to infinity) in BALB/c mouse at 100 mg/kg, po administered as single dose; assay type: ADME, organism-based; details: in vivo
[21] = AUC (0 to infinity) in BALB/c mouse at 5 mg/kg, iv administered as single dose; assay type: ADME, organism-based; set-up: time infinity, route intravenous, dose 5 mg/kg; details: in vivo
[22] = Tmax in BALB/c mouse at 100 mg/kg, po administered as single dose; assay type: ADME, organism-based; details: in vivo
[23] = MRT (0 to infinity) in BALB/c mouse at 5 mg/kg, iv administered as single dose; assay type: ADME, organism-based; details: in vivo
[24] = Toxicity in BALB/c mouse infected with Mycobacterium tuberculosis H37Rv assessed as body weight at 100 mg/kg, po administered for 21 days (reference value: 21.32 +/- 1.03 gms); assay type: organism-based; details: in vivo, 504 h, time 21 day
[25] = Elimination half life in BALB/c mouse at 100 mg/kg, po administered as single dose; assay type: ADME, organism-based; details: in vivo, read-out: beta t1/2 (converted)
[26] = MRT (0 to t) in BALB/c mouse at 100 mg/kg, po administered as single dose; assay type: ADME, organism-based; details: in vivo
[27] = system: Mycobacterium tuberculosis; assay: In vivo antitubercular activity against Mycobacterium tuberculosis H37Rv infected in BALB/c mouse assessed as reduction in bacterial burden in lungs at 25 mg/kg, po administered for 21 days (reference value: 5.35 +/-0.17 log10CFU); assay type: functional; details: time 21 day
[28] = Toxicity in BALB/c mouse infected with Mycobacterium tuberculosis H37Rv assessed as body weight at 25 mg/kg, po administered for 21 days (reference value: 21.32 +/- 1.03 gms); assay type: organism-based; details: in vivo, 504 h, time 21 day

With COc1ccc(-c2cc(=O)c3cc(O)ccc3o2)cc1 the MIC [1] was > 32 µg/mL.
Compound C=CCCCCCCC[C@H]1C(=O)O[C@@H]1CCCCCNC(=O)c1ccc(N(C)C)cc1 has an MIC [2] of 1.6 µM (≈ 0.686 µg/mL).
With COC(=O)c1c(NC(=O)c2c(F)c(F)c(F)c(F)c2F)sc2c1CCCCC2 the MIC [1] was 1 µM.
CCOC(=O)c1c(NC(=O)c2c(F)c(F)c(F)c(F)c2F)sc(C(N)=O)c1C gave an MIC [1] of 0.5 µM.
With CCOC(=O)c1c(NC(=O)c2c(F)c(F)c(F)c(F)c2F)sc2c1CCN(CC)C2 the MIC [3] was 0.23 µM (≈ 0.103 µg/mL).
With CNC(=O)c1c(-c2ccc(O)cc2)oc2ccc(O)c(CN3CCCCC3)c12 the MIC [1] was 0.047 µg/mL and the MIC [4] was 0.09 µM (≈ 0.0342 µg/mL).
For O=c1cc(-c2ccccc2)oc2ccc(O)c(CN3CCCCC3)c12, the MIC [1] was 3.12 µg/mL.
For CCOC(=O)c1c(-c2ccccc2)oc2ccc(O)c(CN3CCCC3)c2c1=O, the MIC [1] was > 32 µg/mL.
Compound O=c1cc(-c2ccc(Cl)cc2)oc2ccc(O)c(CN3CCC3)c12 has an MIC [1] of 28.5 µg/mL.
For CCOC(=O)c1c(-c2ccccc2)oc2ccc(O)c(CN3CCC3)c2c1=O, the MIC [1] was 14.1 µg/mL.
O=c1cc(-c2ccc(O)cc2)oc2ccc(O)c(CN3CCCCC3)c12 showed an MIC [1] of 3.84 µg/mL.
For O=c1c(-c2ccc(O)cc2)coc2ccc(O)c(CN3CCCCC3)c12, the MIC [1] was > 32 µg/mL.
In the case of O=c1cc(-c2ccccc2)oc2ccc(O)c(CN3CCC3)c12, the MIC [1] is reported as 3.22 µg/mL.
Compound O=c1cc(-c2ccccc2)oc2ccc(O)c(CN3CC4(CSC4)C3)c12 has an MIC [1] of 31.1 µg/mL.
With CCOC(=O)c1c(-c2ccc(O)cc2)oc2ccc(O)c(CN3CCCC3)c2c1=O the MIC [1] was > 32 µg/mL.
For CCN(CC)Cc1c(O)ccc2oc(-c3ccc(O)cc3)cc(=O)c12, the MIC [1] was 29.9 µg/mL.
For O=c1cc(-c2ccc(O)cc2)oc2ccc(O)c(CN3CCCC3)c12, the Stabilty [5] was “Stable”, the selectivity ratio [6] was 9 and the remaining at 0.5 h [7] was 102%. The Stabilty [8] was “Stable”, the MIC [1] was 0.938 µg/mL and the IC50 (Vero) was 8.8 µg/mL (≈ 26.1 µM).
In the case of CCOC(=O)c1c(-c2ccccc2)oc2ccc(O)c(CN3CCCCC3)c2c1=O, the MIC [1] is reported as 31.9 µg/mL.
With O=c1cc(-c2ccc(O)cc2)oc2ccc(O)c(CN3CCOCC3)c12 the MIC [1] was > 32 µg/mL.
Work on O=c1cc(-c2ccc(F)cc2)oc2ccc(O)c(CN3CCC3)c12 yielded an MIC [1] of 3.55 µg/mL.
With O=c1cc(-c2ccc(O)cc2)oc2ccc(O)c(CNC3CCCCC3)c12 the MIC [1] was > 32 µg/mL.
For CNC(=O)c1c(-c2ccccc2)oc2ccc(O)c(CN3CCC3)c2c1=O, the MIC [1] was > 32 µg/mL.
For CNC(=O)c1c(-c2ccccc2)oc2ccc(O)c(CN3CCCC3)c2c1=O, the MIC [1] was > 32 µg/mL.
O=c1cc(-c2ccccc2)oc2ccc(O)c(CN3CCCC3)c12 gave an MIC [1] of 3.68 µg/mL.
For COc1ccc(-c2cc(=O)c3c(CN4CCCCC4)c(O)ccc3o2)cc1, the MIC [1] was 7.3 µg/mL.
Cc1ccc(-c2cc(=O)c3c(CN4CCC4)c(O)ccc3o2)cc1 showed an MIC [1] of 6.52 µg/mL.
With O=c1cc(-c2ccc(O)cc2)oc2ccc(O)c(CN3CCC3)c12 the clearance [9] was 80.1 mL/min/kg, the Stabilty [5] was “Stable” and the Vd [10] was 8.86 L/kg. It also gave an Activity [11] of 4.77 log10CFU, an AUC(0-inf) [12] of 4290 ng·h/mL and a selectivity ratio [6] of 117. The AUC(0-t) [13] was 4220 ng·h/mL, the half-life [14] was 1.28 h and the AUC(0-t) [15] was 1030 ng·h/mL. For the same compound, the MRT last [16] was 0.61 h, the bioavailability [17] was 20.5% and the Cmax [18] was 4460 ng/mL. For the same compound, the remaining at 0.5 h [7] was 96%, the Cmax [19] was 1660 ng/mL and the Stabilty [8] was “Stable”. The MRT inf [20] was 1.82 h, the AUC(0-inf) [21] was 1040 ng·h/mL and the MIC [1] was 0.45 µg/mL. It also gave a Tmax [22] of 0.25 h, an MRT inf [23] of 0.69 h and an IC50 (Vero) of 53.1 µg/mL (≈ 164 µM). The Activity [24] was 20.57 g, the half-life [25] was 1.42 h and the MRT last [26] was 1.7 h.
For CCOC(=O)c1c(-c2ccc(O)cc2)oc2ccc(O)c(CN3CCC3)c2c1=O, the MIC [1] was 7.91 µg/mL.
O=c1cc(-c2ccc(O)cc2)oc2ccc(O)c(CN3CCCCCC3)c12 gave an MIC [1] of 7.2 µg/mL.
For CN(C)Cc1c(O)ccc2oc(-c3ccc(O)cc3)cc(=O)c12, the MIC [1] was > 32 µg/mL.
O=c1cc(-c2ccc(O)cc2)oc2ccc(O)c(CN3CC4(CSC4)C3)c12 gave an MIC [1] of 15.3 µg/mL.
For CNC(=O)c1c(-c2ccccc2)oc2ccc(O)c(CN3CCCCC3)c2c1=O, the MIC [1] was > 32 µg/mL.
NNC(=O)c1ccncc1 [ISONIAZID] gave an Activity [27] of 1.76 log10CFU, an Activity [28] of 20.9 g and an MIC [1] of 0.039 µg/mL.
Compound CO[C@H]1/C=C/O[C@@]2(C)Oc3c(C)c(O)c4c(O)c(c(/C=N/N5CCN(C)CC5)c(O)c4c3C2=O)NC(=O)/C(C)=C\C=C\[C@H](C)[C@H](O)[C@@H](C)[C@@H](O)[C@@H](C)[C@H](OC(C)=O)[C@@H]1C [RIFAMPIN] has an MIC [1] of 0.057 µg/mL.
